This note sets out measurements from paper PMC8412899 (ACS Omega, 2021).

For series [1], the target named is T1, MCL-1 (Homo sapiens, UniProt Q07820). As to the kind of experiment: QA. In kind it is binding. The conditions noted are these: for Ki: QA MCL-1 Ki.
The subject of the next series is cleaved PARP. The series can be described thus: In vivo PD: increase of cleaved PARP in AMO1 xenografted mice. The conditions noted are these: for PARP activation (fold): AMO1 xenografted mice, 16 h after i.v. bolus treatment at 12.5 mg/kg. In short, it runs like this:
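Female CB-17 SCID mice (6–7 weeks) were implanted s.c. with 5 × 10⁶ AMO-1 cells in 50:50 medium:Matrigel. At ~200 mm³ tumor volume they were randomized, n = 3 per group. Test compound in 20% HPbCD/25 mM HCl was given as a single 12.5 mg/kg i.v. bolus. Cleaved PARP increase was measured in tumors 16 h later.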

For series [2], the target named is T1, MCL-1. The series can be described thus: FP. In kind it is binding. The conditions noted are these: FP MCL-1 Ki.
The test system of the next series is NCI-H929 cells. The series can be described thus: MTT cell viability assay of NCI H929 cell line. In kind it is cell-based. Conditions: for loss of cellular activity: compared to 13. (In general: Formazan colour is commonly taken as a measure of viable cells.)
The nature of series [3]: Atropoisomer stability in solution. In kind it is physicochemical.
A short description of series [4]: In vivo PK characteristics. Also on record: species or system mice. The conditions noted are these: mouse, iv, 12.5 mg/kg.
Setting [5] is: indole analogue versus preceding benzofurane/benzothiophene analogues.

T1 sequence (Q07820 whole entry): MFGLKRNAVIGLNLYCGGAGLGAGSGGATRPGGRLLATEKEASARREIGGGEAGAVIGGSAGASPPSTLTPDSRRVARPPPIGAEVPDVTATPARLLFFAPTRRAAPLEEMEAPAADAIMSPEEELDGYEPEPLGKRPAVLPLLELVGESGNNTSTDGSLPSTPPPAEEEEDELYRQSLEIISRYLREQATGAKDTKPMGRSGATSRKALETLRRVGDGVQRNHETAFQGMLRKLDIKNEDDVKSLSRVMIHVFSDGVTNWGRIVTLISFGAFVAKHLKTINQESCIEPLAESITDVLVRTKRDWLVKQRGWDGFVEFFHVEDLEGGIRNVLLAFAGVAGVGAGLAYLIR

Regarding `COc1ccccc1-c1nccc(COc2ccccc2C[C@@H](Oc2ccnc3sc(-c4ccc(F)cc4)c(-c4ccc(OCCN5CCN(C)CC5)c(Cl)c4C)c23)C(=O)O)n1` [Compound 17, (2R)-2-{[(3Sa)-3-{3-Chloro-2-methyl-4-[2-(4-methylpiperazin-1-yl)ethoxy]phenyl}-2-(4-fluorophenyl)thieno[2,3-b]pyridin-4-yl]oxy}-3-(2-{[2-(2-methoxyphenyl)pyrimidin-4-yl]methoxy}phenyl)propanoic Acid], affinity at MCL-1 [1] was put at a Ki of 0.1 nM. The “PARP activation (fold)” value in the series with cleaved PARP turned out to be 12 fold.
Regarding `COc1ccccc1C[C@@H](Oc1cccc2oc(-c3ccc(F)cc3)c(-c3ccc(OCCN4CCN(C)CC4)c(Cl)c3C)c12)C(=O)O` [Compound 14, (2R)-2-{[(3Sa)-3-{3-Chloro-2-methyl-4-[2-(4-methylpiperazin-1-yl)ethoxy]phenyl}-2-(4-fluorophenyl)-1-benzofuran-4-yl]oxy}-3-(2-methoxyphenyl)propanoic Acid], at MCL-1 [2], the inhibition constant Ki (commonly a measure of affinity in units of concentration, obtained from inhibition or displacement) stood at 820 nM. Further, the “loss of cellular activity” value with NCI-H929 cells is “more than 10 fold”.
For `COc1ccccc1C[C@@H](Oc1cccc2cc(-c3ccc(F)cc3)n(-c3ccc(OCCN4CCN(C)CC4)c(Cl)c3C)c12)C(=O)O` [Compound 15, (2R)-2-{[(1Ra)-1-{3-Chloro-2-methyl-4-[2-(4-methylpiperazin-1-yl)ethoxy]phenyl}-2-(4-fluorophenyl)-1H-indol-7-yl]oxy}-3-(2-methoxyphenyl)propanoic Acid], in that order: 47 nM and “more than 10 fold”.
On MCL-1 [1], `COc1ccccc1-c1nccc(COc2ccccc2C[C@@H](Nc2ncnc3sc(-c4ccc(F)cc4)c(-c4ccc(OCCN5CCN(C)CC5)c(Cl)c4C)c23)C(=O)O)n1` [Compound 16b, N-[(5Sa)-5-{3-Chloro-2-methyl-4-[2-(4-methylpiperazin-1-yl)ethoxy]phenyl}-6-(4-fluorophenyl)thieno[2,3-d]pyrimidin-4-yl]-2-{[2-(2-methoxyphenyl)pyrimidin-4-yl]methoxy}-D-phenylalanine] came in with a Ki of 0.303 nM.
On to `COc1ccccc1-c1nccc(COc2ccccc2C[C@@H](Oc2cccc3sc(-c4ccc(F)cc4)c(-c4ccc(OCCN5CCN(C)CC5)c(Cl)c4C)c23)C(=O)O)n1` [Compound 20, (2R)-2-{[(3Sa)-3-{3-Chloro-2-methyl-4-[2-(4-methylpiperazin-1-yl)ethoxy]phenyl}-2-(4-fluorophenyl)-1-benzothiophen-4-yl]oxy}-3-(2-{[2-(2-methoxyphenyl)pyrimidin-4-yl]methoxy}phenyl)propanoic Acid], for which the affinity at MCL-1 [1] corresponds to a Ki of 1.8 nM. Moreover, the “PARP activation (fold)” value with cleaved PARP is 156 fold.
For `COc1ccccc1-c1nccc(COc2ccccc2C[C@@H](Oc2cccc3oc(-c4ccc(F)cc4)c(-c4ccc(OCCN5CCN(C)CC5)c(Cl)c4C)c23)C(=O)O)n1` [Compound 21, (2R)-2-{[(3Sa)-3-{3-Chloro-2-methyl-4-[2-(4-methylpiperazin-1-yl)ethoxy]phenyl}-2-(4-fluorophenyl)-1-benzofuran-4-yl]oxy}-3-(2-{[2-(2-methoxyphenyl)pyrimidin-4-yl]methoxy}phenyl)propanoic Acid], the Ki on MCL-1 [1] is 1.3 nM.
As for `COc1ccccc1-c1nccc(COc2ccccc2C[C@@H](Nc2ncnc3oc(-c4ccc(F)cc4)c(-c4ccc(OCCN5CCN(C)CC5)c(Cl)c4C)c23)C(=O)O)n1` [Compound 25, N-[(5Sa)-5-{3-Chloro-2-methyl-4-[2-(4-methylpiperazin-1-yl)ethoxy]phenyl}-6-(4-fluorophenyl)furo[2,3-d]pyrimidin-4-yl]-2-{[2-(2-methoxyphenyl)pyrimidin-4-yl]methoxy}-D-phenylalanine], the atropoisomer stability result in series [3] is “stable in solution”. The Ki at MCL-1 [1] turned out to be 0.61 nM. For the same compound, the “PARP activation (fold)” value in the series on cleaved PARP was 60 fold. Besides, the “PARP activation, fold less” value in the series on cleaved PARP (than for the hydroxy acid analogue) is given as “about 2 fold”.
In turn, `COc1ccccc1-c1nccc(COc2ccccc2C[C@@H](Oc2nccc3nc(-c4ccc(F)cc4)c(-c4ccc(OCCN5CCN(C)CC5)c(Cl)c4C)n23)C(=O)O)n1` [Compound 26, (2R)-2-{[(3Ra)-3-{3-Chloro-2-methyl-4-[2-(4-methylpiperazin-1-yl)ethoxy]phenyl}-2-(4-fluorophenyl)imidazo[1,2-c]pyrimidin-5-yl]oxy}-3-(2-{[2-(2-methoxyphenyl)pyrimidin-4-yl]methoxy}phenyl)propanoic Acid] came in with a Ki at MCL-1 [1] of 8.2 nM. Moreover, at MCL-1 [1] (compared to 16a), the drop in affinity came out at 200 fold. Further, the “drop in cellular activity” value in the series with NCI-H929 cells (compared to 16a) was 200 fold.
For `COc1ccccc1-c1nccc(COc2ccccc2C[C@@H](Nc2ccnc3sc(-c4ccc(F)cc4)c(-c4ccc(OCCN5CCN(C)CC5)c(Cl)c4C)c23)C(=O)O)n1` [Compound 18, N-[3-{3-Chloro-2-methyl-4-[2-(4-methylpiperazin-1-yl)ethoxy]phenyl}-2-(4-fluorophenyl)thieno[2,3-b]pyridin-4-yl]-2-{[2-(2-methoxyphenyl)pyrimidin-4-yl]methoxy}-D-phenylalanine], the affinity on MCL-1 [1] corresponds to a Ki of 0.1 nM.
For the compound `CCc1c(-c2cccc(Cl)c2C)c2c(N[C@H](Cc3ccccc3)C(=O)O)ncnc2n1C` (single isomer, unassigned) [Compound 2b, N-[(5Sa)-5-(3-Chloro-2-methylphenyl)-6-ethyl-7-methyl-7H-pyrrolo[2,3-d]pyrimidin-4-yl]-D-phenylalanine], the atropoisomer stability entry in series [3] is listed as “stable under the testing conditions”. This compound had a Ki at MCL-1 [2] of 8700 nM.
In the case of `COc1ccccc1-c1nccc(COc2ccccc2C[C@@H](Nc2nccc3sc(-c4ccc(F)cc4)c(-c4ccc(OCCN5CCN(C)CC5)c(Cl)c4C)c23)C(=O)O)n1` [Compound 19, N-[3-{3-Chloro-2-methyl-4-[2-(4-methylpiperazin-1-yl)ethoxy]phenyl}-2-(4-fluorophenyl)thieno[3,2-c]pyridin-4-yl]-2-{[2-(2-methoxyphenyl)pyrimidin-4-yl]methoxy}-D-phenylalanine], the Ki on MCL-1 [1] was found to be 1.2 nM. At MCL-1 [1] (compared to 16b), the drop in affinity was 2–4 fold. In the series on NCI-H929 cells (compared to 16b), the “drop in cellular activity” value is 2–4 fold.
Turning to `COc1ccccc1-c1nccc(COc2ccccc2C[C@@H](Oc2ncnc3c2c(-c2ccc(OCCN4CCN(C)CC4)c(Cl)c2C)c(-c2ccc(F)cc2)n3C)C(=O)O)n1` [Compound 23, (2R)-2-[(5Sa)-5-[3-Chloro-2-methyl-4-[2-(4-methylpiperazin-1-yl)ethoxy]phenyl]-6-(4-fluorophenyl)-7-methyl-pyrrolo[2,3-d]pyrimidin-4-yl]oxy-3-[2-[[2-(2-methoxyphenyl)pyrimidin-4-yl]methoxy]phenyl]propanoic Acid], the atropoisomer stability result in series [3] is “rapid isomerization”. In addition, affinity at MCL-1 [1] was put at a Ki of 0.64 nM. For the same compound, at MCL-1 [1] (compared to 16a, affinity and activity), the fold less active entry is reported as “about 20 fold”. Moreover, the “PARP activation (fold)” value with cleaved PARP worked out at 5 fold.
Take `COc1ccccc1-c1nccc(COc2ccccc2C[C@@H](Oc2ncnc3sc(-c4ccc(F)cc4)c(-c4ccc(OCCN5CCN(C)CC5)c(Cl)c4C)c23)C(=O)O)n1` [Compound 16a, (2R)-2-{[(5Sa)-5-{3-Chloro-2-methyl-4-[2-(4-methylpiperazin-1-yl)ethoxy]phenyl}-6-(4-fluorophenyl)thieno[2,3-d]pyrimidin-4-yl]oxy}-3-(2-{[2-(2-methoxyphenyl)pyrimidin-4-yl]methoxy}phenyl)propanoic Acid]: in series [4], the AUC – broadly, the area under the concentration-time curve, a measure of exposure – came to 34000 ng·h/mL and the clearance (usually the rate of elimination divided by the concentration) is 6 mL/min/kg.
For the compound `CC#CCn1c(CC)c(-c2cccc(Cl)c2C)c2c(N[C@H](Cc3ccccc3)C(=O)O)ncnc21` (single isomer, unassigned) [Compound 7a, N-[7-(But-2-yn-1-yl)-(5Ra)-5-(3-chloro-2-methylphenyl)-6-ethyl-7H-pyrrolo[2,3-d]pyrimidin-4-yl]-D-phenylalanine], the affinity at MCL-1 [2], expressed as Ki, was 5900 nM.
With `Cc1c(Cl)cccc1-c1c2n(c3ncnc(N[C@H](Cc4ccccc4)C(=O)O)c13)CCC2` [Compound 11, N-[5-(3-Chloro-2-methylphenyl)-7,8-dihydro-6H-pyrimido[5,4-b]pyrrolizin-4-yl]-D-phenylalanine], the atropoisomer stability entry in series [3] is “facile interconversion of the atropoisomers in solution”.
At MCL-1 [1], `COc1ccccc1-c1nccc(COc2ccccc2C[C@@H](Oc2cccc3c2c(-c2ccc(OCCN4CCN(C)CC4)c(Cl)c2C)c(-c2ccc(F)cc2)n3C)C(=O)O)n1` [Compound 22, (2R)-2-{[(3Sa)-3-{3-Chloro-2-methyl-4-[2-(4-methylpiperazin-1-yl)ethoxy]phenyl}-2-(4-fluorophenyl)-1-methyl-1H-indol-4-yl]oxy}-3-(2-{[2-(2-methoxyphenyl)pyrimidin-4-yl]methoxy}phenyl)propanoic Acid] came in with a Ki of 2.3 nM. Besides, the “drop of on-target affinity” value at MCL-1 [1] (setting [5]) is “ca. 2 fold”. Further, the “drop of cellular activity” value in the series with NCI-H929 cells (setting [5]) was “ca. 2 fold”.
